# High-throughput results as filed in PubChem.
# An excerpt weighted towards active compounds, which were near 3.3% of everything screened.
# HTR2A ag: mouse HTR2A agonism via beta-arrestin recruitment; P35363; CHO-K1 mHTR2A beta-arrestin complementation, luminescence; percent of 30 µM serotonin response; activation, % at 7.6 µM; actives 0.66% (n = 360,000);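 active means activation above a run cutoff, the mean activation of all tested compounds plus 3 SD, cut at about 14% in these data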;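 further: 0% = plate median of compound wells and 100% = 30 µM serotonin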
# Target sequence (P35363 whole entry, looked up): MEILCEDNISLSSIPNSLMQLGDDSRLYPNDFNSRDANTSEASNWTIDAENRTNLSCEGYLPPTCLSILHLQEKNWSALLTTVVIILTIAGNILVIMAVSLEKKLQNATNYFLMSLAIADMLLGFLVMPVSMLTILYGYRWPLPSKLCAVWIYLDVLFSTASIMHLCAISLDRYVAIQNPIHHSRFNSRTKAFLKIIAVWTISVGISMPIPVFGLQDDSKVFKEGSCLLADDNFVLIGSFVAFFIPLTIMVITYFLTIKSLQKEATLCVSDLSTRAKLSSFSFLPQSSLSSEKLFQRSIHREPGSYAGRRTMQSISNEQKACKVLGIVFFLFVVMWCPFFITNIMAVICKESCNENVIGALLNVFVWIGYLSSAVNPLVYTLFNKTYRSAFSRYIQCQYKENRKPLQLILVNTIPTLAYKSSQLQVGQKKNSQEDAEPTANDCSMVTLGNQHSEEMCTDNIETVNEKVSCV
# Hep lipid drop: hepatic lipid droplet formation modulation; AML12 mouse hepatocytes, oleate lipid droplets, BODIPY imaging; inhibition, % at 6.5 µM; actives 0.4% (n = 240,000); AID 1656;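 active means lipid droplet intensity inhibited by at least 50%, with more than 500 cells counted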
#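 material = mouse AML12 hepatocyte cell line, fixed after treatment | also added = 100 µM oleic acid challenge | doses = compound at 6.5 µM only | schedule = overnight exposure | technique = Image-based BODIPY and DAPI two-channel analysis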
# CendR NRP1 mod: alters CendR peptide binding to human NRP-1; FAM-RPARPAR peptide binding to NRP-1, fluorescence polarization; inhibition, % at 25 µM; actives 0.85% (n = 360,000); AID 602438;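 active means inhibition or corrected inhibition above about 18%, plus a signal ratio from 0.5 to 1.5, limit read from the data, passing the limit was not always enough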
# Arrestin-AP2 inh: inhibitors of human beta-arrestin and AP2 interaction. FITC-arrestin peptide / GST-AP2 beads, flow cytometry; AP2 beta2 appendage carries R879A mutation. actives 0.31% (n = 340,000). inhibition, % at 10 µM. AID 504490;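 active means inhibition above a set limit, near 3 SD of compounds lacking own fluorescence, cut at about 54% in these data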;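 further: plate controls were DMSO wells for no effect and 5 µM unlabelled arrestin peptide for full effect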
#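 Assay system: GST-AP2 R879A bound to glutathione beads, E. coli-expressed; Medium: PBS with 0.05% Tween 20 and 0.1% BSA; Also added: fluorescein-tagged arrestin peptide at 50 nM final; Timing: 12 min plus 1 h, RT; Measured by: flow cytometry, FL1 (488/535 nm); Evaluation: percent drop in bead-associated FITC signal.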
# sPLA2-III inh: Inhibits HGIII-sPLA2 liposome hydrolysis, primary screen; inhibition, % at 12.2 µM; QFRET BODIPY PC-A2 liposome hydrolysis, fluorescence; actives 0.56% (n = 370,000);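 active means inhibition above mean plus 3 SD of compounds lying within the high and low control bounds, cut at about 19% in these data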;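 further: 0% = median of test compound wells and 100% = no enzyme DMSO wells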
# M18AAP inhibitor: blocks P. falciparum M18 aspartyl aminopeptidase; AID 1822; inhibition, % at 7.35 µM; actives 1.2% (n = 290,000); recombinant PfM18AAP, H-Glu-NHMec fluorogenic cleavage;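 active means inhibition above the campaign mean inhibition over all tested compounds plus 3 SD, cut at about 28% in these data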;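 further: 0% = plate median of test compound wells and 100% = 2 mM ZnCl2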
# Arr AP2 CP1: human beta-arrestin and AP2 interaction inhibition, cherry pick; shares compounds with Arrestin-AP2 inh; actives 2% (n = 1,300); inhibition, % at 10 µM; GST-AP2 beads, FITC arrestin peptide binding, flow cytometry; GST-fused beta2-adaptin appendage, R879A mutant;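 active means inhibition above a set limit, roughly 3 SD of non-fluorescent compound noise, cut at about 38% in these data; inactive means inhibition at or below that limit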;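 further: loss of bead fluorescence from 50 nM FITC arrestin peptide bound to appendage; 0% = negative control wells and 100% = excess unlabelled arrestin peptide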
# GST-FITC bead: GST-GSH bead binding interference, counter-screen. shares compounds with Arrestin-AP2 inh. GST-fluorescein binding to GSH beads, fluorescence. inhibition, % at 10 µM. actives 2% (n = 1,300). AID 588338;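 active means inhibition above 50%, about 3 SD of the inhibition seen with non-fluorescent compounds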;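 further: fluorescein maleimide labelled GST captured on 4 micron glutathione beads; higher means more loss of bead fluorescence from quenching or blocked binding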
# Active calls of the source: *; . = not tested or not shown.
SMILES,HTR2A ag,Hep lipid drop,CendR NRP1 mod,Arrestin-AP2 inh,sPLA2-III inh,M18AAP inhibitor,Arr AP2 CP1,GST-FITC bead
Cc1nc2ccc(NC(=O)c3ccc(F)cc3F)cc2c(=O)[nH]1,.,.,.,.,1,.,.,.
Cc1ccc(NC(=O)COC(=O)C2CSC3(C)CCC(=O)N23)cc1S(=O)(=O)N1CCOCC1 (stereo not given),4,3,-6,64*,-3,4,-6,-3
COC(=O)C1=C(C)N(Cc2ccccc2C(F)(F)F)C(=NCC2CC2)NC1c1cccc(F)c1 (stereo not given),.,.,.,.,-7,.,.,.
Cc1ccc(C(=O)Nc2ccccc2C(=O)N2CCCC(C)C2)cc1 (stereo not given),2,1,4,56*,6,-3,-1,1
Cc1ccc(NC(=O)Nc2ccc3c(c2)CCC3)cc1C,-10,-12,1,-1,-4,3,.,.
CCc1nnc(NC(=O)Cc2cc(OC)c(OC)c(OC)c2)s1,0,33,8,71*,1,-15,-7,-4
CCOc1ccc(C(C(=O)NC2CCCCC2)N(C(=O)c2ccco2)c2ccc(-n3cnnn3)c(C)c2)cc1 (stereo not given),-7,-7,-8,100*,-6,0,-19,-4
CCSc1nnc(NC(=O)C2C3CCC(C3)C2C(=O)O)s1 (stereo not given),8,-8,2,60*,1,9,3,-14
O=C(NCc1ccccc1OC(F)(F)F)C1CCC(=O)N(CCc2ccccn2)C1 (stereo not given),2,11,1,58*,3,-5,3,-2
Cn1c(N)c(C(=O)COC(=O)c2ccccn2)c(=O)n(C)c1=O,3,14,0,-4,3,3,13,-3
Cc1[nH][nH]c(=O)c1N=Nc1ccccc1Cl,1,1,-13,7,10,-6,.,.
OCCC(N1CCOCC1)C(O)(c1ccccc1)c1ccccc1 (stereo not given),.,.,.,.,-1,.,.,.
Cc1ccc(S(=O)(=O)N2CCCCC2)cc1NC(=O)c1ccncc1,13,.,-9,5,1,.,4,1
COc1cc(C#N)c(N=C(SCC#N)N2CCOCC2)cc1OC,1,10,-1,59*,6,2,15,1
COc1ccc(CCNC(=O)c2cccc3ccccc23)cc1OC,-1,-6,2,-4,-1,-10,.,.
COc1ccc(N2C(=O)CC(SCc3ccc(Cl)cc3)C2=O)cc1 (stereo not given),-4,6,1,8,-10,-15,.,.
O=C(CCNC(=O)c1ccc(Br)cc1)NCc1ccccc1F,-6,.,-4,55*,2,.,-6,-1
CC(=O)CC(=O)Nc1ccccc1NC(C)=O,4,19,1,20,1,20,-4,-5
Cc1cc(=O)[nH]c(-c2cccnc2)n1,3,2,-1,63*,-3,-3,-3,-6
Cc1ccc(S(=O)(=O)N2CCOCC2)cc1C(=O)NCc1cccs1,-6,-1,0,6,1,-4,.,.
COC(=O)[C@]12C[C@H](CC(=O)NCCCCc3ccccc3)C(=O)N(CCC3=CCCCC3)C1=C[C@H](C(C)(C)C)O[C@@H]2C,.,.,.,.,-2,.,.,.
N#Cc1c(N)sc(=S)c2c1CCCCC2,1,-3,5,24,-6,8,.,.
CCOC(=O)[C@]12CCCC=C1N(CCc1ccc(OC)c(OC)c1)C(=O)[C@H](CC(=O)NCc1ccc(C)o1)C2,-1,.,9,.,-18,.,.,.
Cc1cccc(C(=O)OCC(=O)c2c(N)n(CC(C)C)c(=O)n(C)c2=O)c1O,-1,.,-10,-10,-5,.,-8,-5
CC(=O)Nc1ccc(NC(=O)C(C)OC(=O)c2ccc3[nH]c(C)c(C)c3c2)cc1 (stereo not given),2,.,-7,57*,-47,.,-7,-6
SMILES,HTR2A ag,Hep lipid drop,CendR NRP1 mod,Arrestin-AP2 inh,sPLA2-III inh,M18AAP inhibitor,Arr AP2 CP1,GST-FITC bead
C[C@H]1COc2cc(N3CCCCC3)ccc2S(=O)(=O)N1,.,.,.,.,-1,.,.,.
COc1cccc(/C=C2/SC(=S)N(CCCC(=O)Nc3ccc(O)cc3)C2=O)c1,3,-23,6,-8,-36,-6,.,.
COc1cc(C2Nc3ccccc3C(=O)N2c2ccccc2OC)ccc1O (stereo not given),-4,2,-4,-2,-3,-6,.,.
CC(C)[C@@H]1OC(=O)[C@@H]2CCCN2C(=O)[C@H](C)OC(=O)[C@H](C)[C@@H](C(C)C)NC(=O)[C@@H]2CCCN2C(=O)[C@H]([C@H](C)Cc2ccccc2)NC(=O)[C@@H]2CCCN2C(=O)[C@@H](C(C)C)N(C)C1=O,.,.,.,.,-7,.,.,.
Cn1cc([N+](=O)[O-])c(C(=O)Nc2ccn(C34CC5CC(CC(C5)C3)C4)n2)n1,2,-21,-2,.,9,-20,.,.
O=C(NNC(=O)c1cccc2ccccc12)c1ccc(Cl)c(Cl)c1,-5,.,-18,-13,-20,.,.,.
COc1ccc(CNC(=O)[C@H](C)NC(=O)C2CC(=O)N(c3ccc4c(c3)OCO4)C2)cc1 (stereo not given in full),5,0,1,55*,1,-9,1,1
CCOC(=O)C1=C(C)N=c2s/c(=C\c3ccncc3)c(=O)n2C1c1ccc2c(c1)OCO2 (stereo not given),4,-24,-31,-1,-1,8,.,.
O=C(CCn1c(=O)[nH]c2ccccc2c1=O)Nc1ccccc1,0,.,6,-14,1,-10,-15,-7
COc1ccc(CN2CCN(C(=O)c3ccc(S(=O)(=O)NCc4ccco4)cc3)CC2)cc1F,-2,.,30*,-6,-10,.,0,-10
CCc1ccc2[nH]c(=O)c(CN(CCN(CC)CC)C(=S)NCc3ccco3)cc2c1,-5,-15,-24,55*,-3,4,9,-7
O=C(CCCn1c(=O)c2cccn2c2cccnc21)NCc1cccc(Br)c1,3,-2,2,25,7,-3,.,.
COc1ccccc1C(=O)NNC(=S)NC(=O)c1cc(OC)c(OC)c(OC)c1,5,-8,9,13,7,6,.,.
Cn1c(N)c(C(=O)COC(=O)C2CCCC2)c(=O)n(C)c1=O,-2,9,1,-6,-1,5,.,.
COC(=O)[C@]12C[C@H](CC(=O)NCc3cccs3)C(=O)N(CCC3=CCCCC3)C1=C[C@H](COCc1ccccc1)O[C@@H]2C,.,.,.,.,-10,.,.,.
CCCC1SCC(C)(C)NC1=O (stereo not given),1,.,14,0,-1,.,.,.
COC(=O)CCCC1=CC2=CC(=O)C(C)(OC(=O)c3cccs3)C(=O)C2=CN1Cc1ccccc1 (stereo not given),3,12,5,6,-2,.,.,.
COc1ccc(C(=O)NCc2nnc(SCC(=O)Nc3nc4ccccc4s3)o2)cc1,10,13,-12,11,0,13,.,.
